Activity calls are given as the source filed them. The calls are words filed in the database; no cut-off is given here.
Legend:
KB = test: Cytotoxicity against human KB cells by colorimetric method; format: functional, cell-based
Method in brief: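 KB cells assayed by the method of O'Brien and coworkers; ellipticine as reference compound; IC50 derived.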

Plasmodium falciparum = test: Antimalarial activity against multidrug-resistant Plasmodium falciparum K1 assessed as [3H]-hypoxanthine incorporation 24 to 42 hrs by scintillation counting analysis; format: functional, organism-based
Method in brief: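 Microculture radioisotope technique against multidrug-resistant K1 parasites; dihydroartemisinin as reference drug.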

[1] = system: Mycobacterium tuberculosis; test: Antimicrobial activity against Mycobacterium tuberculosis H37Ra assessed as growth inhibition by green fluorescent protein-based fluorescent detection; format: functional, organism-based
Method in brief: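 Growth inhibition read by GFP-based fluorescence; isoniazid as reference drug; result reported as MIC.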

Vero = test: Cytotoxicity against african green monkey Vero cells by colorimetric method; format: cell-based; conditions: Chlorocebus sabaeus
Method in brief: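 Vero cells assayed by a colorimetric method; ellipticine as reference compound; IC50 derived.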

Compound	inhibition (KB)	Activity (Plasmodium falciparum)	Activity [1]	IC50 (KB) [µM]	IC50 (Vero) [µM]
COc1c(O)c2c3c(c(O)cc(C)c3c1O)C(=O)[C@](C)(C/C=C(\C)CC/C=C(\C)CC[C@@H](O)C(C)(C)O)C2=O	inactive	inactive	inactive	–	–
C=C(C)C#Cc1cc(C(=O)O)ccc1O	inactive	inactive	inactive	–	–
CC1=C[C@@H]2[C@H]3[C@H]([C@H](O)C(=O)[C@]24C(=O)N[C@@H](CC(C)C)[C@@H]4[C@@H]1C)[C@@H](O)CCC[C@]3(C)O	inactive	inactive	inactive	–	–
CO[C@@]1(C/C=C(\C)CC/C=C(\C)CC[C@@H](O)C(C)(C)O)C(=O)c2c(O)cc(C)c3c(O)c(C)c(O)c(c23)C1=O	–	inactive	inactive	48.4	34.2
